Results reported in ChEMBL document CHEMBL2040727, “Substituted thiazoles VI. Synthesis and antitumor activity of new 2-acetamido- and 2 or 3-propanamido-thiazole analogs” (2012).

Assays:
Format in all cases: functional
NCI-H23 = test: Growth inhibition of human NCI-H23 cells at 10 uM after 48 hrs by coulter counter analysis; settings: NCI-H23, 48 h, read-out: GI
How it was run: (§1)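 Single-dose NCI 60-line panel screen of test compounds. Cells grown in RPMI 1640 with 10% FBS. Compounds dissolved in DMSO, then diluted in phosphate buffer saline (final DMSO below 1%). Wells run in duplicate at 6 × 10⁴ cells/ml. Controls held PBS and DMSO at matching dilutions. Incubation 48 h at 37 °C under humidified 5% CO2. Cells diluted tenfold in saline and counted by Coulter counter. Percent growth inhibition taken from mean-graph of treated-cell growth.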

UACC-62 = test: Growth inhibition of human UACC62 cells at 10 uM after 48 hrs by coulter counter analysis; settings: UACC-62, 48 h, read-out: GI
How it was run: (§2)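 Single-dose screen in the NCI 60 cell line panel. Cells grown in RPMI 1640 with 10% FBS. Compounds dissolved in DMSO and diluted in phosphate buffered saline, final DMSO under 1%. Duplicate wells seeded from culture at 6 × 10⁴ cells/ml. Incubated 48 h at 37 °C, humidified, 5% CO2. Cells diluted tenfold in saline and Coulter-counted. Percent growth inhibition computed against PBS/DMSO controls.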

HOP-62 = test: Growth inhibition of human HOP62 cells at 10 uM after 48 hrs by coulter counter analysis; settings: HOP-62, 48 h, read-out: GI; how it was run: as §1
A498 = test: Growth inhibition of human A498 cells at 10 uM after 48 hrs by coulter counter analysis; settings: A498, 48 h, read-out: GI; how it was run: as §1
OVCAR-8 = test: Growth inhibition of human OVCAR8 cells at 10 uM after 48 hrs by coulter counter analysis; settings: OVCAR-8, 48 h, read-out: GI; how it was run: as §1
Malme-3M = test: Growth inhibition of human MALME-3M cells at 10 uM after 48 hrs by coulter counter analysis; settings: read-out: GI; how it was run: as §1
SN12C = test: Growth inhibition of human SN12C cells at 10 uM after 48 hrs by coulter counter analysis; settings: read-out: GI; how it was run: as §1
UO-31 = test: Growth inhibition of human UO31 cells at 10 uM after 48 hrs by coulter counter analysis; settings: UO-31, 48 h, read-out: GI; how it was run: as §2
SF-295 = test: Growth inhibition of human SF295 cells at 10 uM after 48 hrs by coulter counter analysis; settings: SF-295, 48 h, read-out: GI; how it was run: as §1
SK-MEL-2 = test: Growth inhibition of human SK-MEL-2 cells at 10 uM after 48 hrs by coulter counter analysis; settings: SK-MEL-2, 48 h, read-out: GI; how it was run: as §1
BT-549 = test: Growth inhibition of human BT549 cells at 10 uM after 48 hrs by coulter counter analysis; settings: BT-549, 48 h, read-out: GI; how it was run: as §1
EKVX = test: Growth inhibition of human EKVX cells at 10 uM after 48 hrs by coulter counter analysis; settings: read-out: GI; how it was run: as §1
K562 = test: Growth inhibition of human K562 cells at 10 uM after 48 hrs by coulter counter analysis; settings: K562, 48 h, read-out: GI; how it was run: as §1
HL-60(TB) = test: Growth inhibition of human HL-60(TB) cells at 10 uM after 48 hrs by coulter counter analysis; settings: HL-60, 48 h, read-out: GI
How it was run: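 Cells grown in RPMI 1640 with 10% FBS. Compound was dissolved in DMSO and diluted in PBS (under 1% DMSO final), then added in duplicate wells to culture at 6 × 10⁴ cells/ml. PBS/DMSO vehicle controls were included. Incubated at 37 °C, humidified 5% CO₂, for 48 h. Cells were diluted 10-fold in saline and Coulter-counted. Single-dose NCI-60 screen, read as percent growth inhibition.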

SNB-19 = test: Growth inhibition of human SNB19 cells at 10 uM after 48 hrs by coulter counter analysis; settings: SNB-19, 48 h, read-out: GI; how it was run: as §1
T47D = test: Growth inhibition of human T47D cells at 10 uM after 48 hrs by coulter counter analysis; settings: read-out: GI; how it was run: as §2
U-251 = test: Growth inhibition of human U251 cells at 10 uM after 48 hrs by coulter counter analysis; settings: U-251, 48 h, read-out: GI; how it was run: as §2
OVCAR-3 = test: Growth inhibition of human OVCAR3 cells at 10 uM after 48 hrs by coulter counter analysis; settings: OVCAR-3, 48 h, read-out: GI; how it was run: as §1
OVCAR-5 = test: Growth inhibition of human OVCAR5 cells at 10 uM after 48 hrs by coulter counter analysis; settings: OVCAR-5, 48 h, read-out: GI; how it was run: as §1
HOP-92 = test: Growth inhibition of human HOP92 cells at 10 uM after 48 hrs by coulter counter analysis; settings: HOP-92, 48 h, read-out: GI; how it was run: as §1
MDA-MB-468 = test: Growth inhibition of human MDA-MB-468 cells at 10 uM after 48 hrs by coulter counter analysis; settings: MDA-MB-468, 48 h, read-out: GI; how it was run: as §1

Row | SMILES | inhibition of growth at 10 µM (NCI-H23) [%] | inhibition of growth at 10 µM (UACC-62) [%] | inhibition of growth at 10 µM (HOP-62) [%] | inhibition of growth at 10 µM (A498) [%] | inhibition of growth at 10 µM (OVCAR-8) [%] | inhibition of growth at 10 µM (Malme-3M) [%] | inhibition of growth at 10 µM (SN12C) [%] | inhibition of growth at 10 µM (UO-31) [%] | inhibition of growth at 10 µM (SF-295) [%] | inhibition of growth at 10 µM (SK-MEL-2) [%] | inhibition of growth at 10 µM (BT-549) [%] | inhibition of growth at 10 µM (EKVX) [%] | inhibition of growth at 10 µM (K562) [%] | inhibition of growth at 10 µM (HL-60(TB)) [%] | inhibition of growth at 10 µM (SNB-19) [%] | inhibition of growth at 10 µM (T47D) [%] | inhibition of growth at 10 µM (U-251) [%] | inhibition of growth at 10 µM (OVCAR-3) [%] | inhibition of growth at 10 µM (OVCAR-5) [%] | inhibition of growth at 10 µM (HOP-92) [%] | other results
1 | O=C(CCCl)Nc1nc(-c2ccccc2)cs1 | 34.7 | 39 | 51.4 | 78.4 | 56.1 | 68.2 | 57.2 | 83.2 | 46.3 | 71.2 | 74.5 | 24.1 | 69.3 | 17.9 | 29.3 | 55.2 | 55.8 | 98 | 35.7 |  | 
2 | O=C(CCN1CCN(c2ccccc2)CC1)Nc1nc(-c2ccccc2)cs1 | 31.4 | 33.2 | 24.8 | 67.5 | 23.6 | < 10 | 33.5 | 68.9 | 13.6 | < 10 | 26.1 | 24.8 | 32.6 | < 10 | 10.3 | 20.4 | 15.6 | 26.1 | 18.8 | 59.6 | inhibition of growth at 10 µM (MDA-MB-468): 33.4%
3 | CCOC(=O)c1sc(NC(=O)CCN2CCN(c3ccccc3)CC2)nc1C | < 10 | < 10 | < 10 | 12.8 | < 10 | 12 | < 10 | 19.7 | < 10 | < 10 | < 10 | < 10 | < 10 | < 10 | < 10 | < 10 | < 10 | < 10 | < 10 | 17.5 | inhibition of growth at 10 µM (MDA-MB-468): < 10%
4 | CCOC(=O)c1sc(NC(=O)CCN2CCOCC2)nc1C | < 10 | < 10 | < 10 | < 10 | < 10 | < 10 | < 10 | 10.6 | < 10 | < 10 | < 10 | < 10 | < 10 | < 10 | < 10 | < 10 | < 10 | < 10 | < 10 | 21.9 | inhibition of growth at 10 µM (MDA-MB-468): < 10%
5 | Cc1cnc(NC(=O)CN2CCN(c3ccccc3)CC2)s1 | < 10 | < 10 | < 10 | < 10 | < 10 | < 10 | < 10 | 13.1 | < 10 | < 10 | < 10 | 12.1 | < 10 | < 10 | < 10 | < 10 | < 10 | < 10 | < 10 | < 10 | inhibition of growth at 10 µM (MDA-MB-468): < 10%
6 | CCOC(=O)c1sc(NC(=O)CN(C)C)nc1C | < 10 | < 10 | < 10 | < 10 | < 10 | < 10 | < 10 | 14.8 | < 10 | < 10 | < 10 | < 10 | < 10 | < 10 | < 10 | < 10 | < 10 | < 10 | < 10 | < 10 | inhibition of growth at 10 µM (MDA-MB-468): < 10%
7 | Cc1cnc(NC(=O)CN2CCN(C)CC2)s1 | < 10 | < 10 | < 10 | < 10 | < 10 | < 10 | < 10 | 10.2 | < 10 | < 10 | < 10 | < 10 | < 10 | < 10 | < 10 | < 10 | < 10 | < 10 | < 10 | < 10 | inhibition of growth at 10 µM (MDA-MB-468): < 10%
8 | CCOC(=O)c1sc(NC(=O)CCN2CCN(C)CC2)nc1C | < 10 | < 10 | < 10 | < 10 | < 10 | < 10 | < 10 | 19.3 | < 10 | < 10 | < 10 | 15.9 | < 10 | < 10 | < 10 | < 10 | < 10 | < 10 | < 10 | < 10 | inhibition of growth at 10 µM (MDA-MB-468): 25.2%
9 | CN1CCN(CCC(=O)Nc2nc(-c3ccccc3)cs2)CC1 | < 10 | 11.1 | 14.5 | < 10 | < 10 | 12.7 | 17.2 | 54 | < 10 | < 10 | 16.5 | < 10 | < 10 | 11.6 | < 10 | < 10 | < 10 | < 10 | < 10 | 24.5 | inhibition of growth at 10 µM (MDA-MB-468): < 10%
